We go through 21 molecules from PMC7689742 (Clinical Pharmacology and Therapeutics, 2020).

Broadly, the solubility is the concentration that dissolves in the medium under given conditions. Read a low solubility as a poorly soluble substance. The term Cmax denotes the highest concentration seen after dosing. A word on the Tmax: it is the time from dosing to the highest level. By half-life is commonly meant the time needed for the level to fall by half in the phase considered. A high value points to slow decline.

The structures appear in SMILES notation. In brackets after ≈: the same amount, converted by molar mass. Several values for one entry are separate records, joined by “and”; a condition that tells them apart may be missing. Identical values can stand only once. Like-named read-outs stand apart in the source and are kept apart here.

For data set [1] the following is noted: 1:1 complex with HP‐β‐CD; cited from earlier work.
The nature of data set [2]: Determination of the binding constant. The conditions noted are these: for k complex (M^−1) / k complex: 1:1 complex with HP‐β‐CD, source Internal data. It is filed as physicochemical.
Data set [3] can be described thus: Physiochemical properties used for fenebrutinib.
For data set [4], the system named is MDCK cell monolayer. As to the kind of experiment: Permeability across an MDCK cell monolayer. It is filed as in vitro ADME, canine. The settings on record: HP‐β‐CD:fenebrutinib molar ratio 1.56 (266 mg HP‐β‐CD). An outline of the steps: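 MDCK cells with canine Mdr1 knocked out by CRISPR-Cas9 were grown 5 days on 1 µm pore polyester inserts. Monolayers were equilibrated 20 min at 37°C in HBSS with 10 mM Hepes, pH 7.4. Donor held 20 µM test compound, 50 µM lucifer yellow and 0–20% w/v HP-β-CD. Apical-to-basolateral receivers were sampled at 30, 60 and 90 min. Quantitation was by LC-MS/MS; Papp = (dQ/dt)/(A·C0).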

A short description of data set [5]: Pharmacokinetic study in pentagastrin‐pretreated dogs with or without HP‐β‐CD. It is filed as in vivo, dog. The conditions noted are these: for AUC 0‐∞ / Fenebrutinib recovered in feces / Cmax / Tmax: 100 mg tablets; for Cmax / Tmax: male, beagle, dog, plasma, po, 100 mg. An outline of the steps:
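Fasted male beagles got intramuscular pentagastrin at 6 µg/kg about 30 min before dosing. They then had oral gavage of pH 2 water (control) or HP-β-CD in pH 2 water (0.8, 2 or 8 g total), each plus water to 250 mL, followed by two 50 mg tablets (n = 4/group). Plasma was sampled 5 min–24 h and assayed by LC-MS/MS (LLOQ 1.02 ng/mL). Cumulative fecal recovery was measured. Groups were compared by one-way ANOVA with Bonferroni's test.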

Data set [6] is described as follows: Itraconazole clinical DDI study, fenebrutinib PK in healthy subjects. It is filed as in vivo, human. An outline of the steps: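 Single oral 100 mg test-compound dose on Day 1; after a 3-day washout, inhibitor 200 mg oral solution once daily Days 4–9, with co-dosed 100 mg test compound Day 10 and one more inhibitor dose Day 11. Overnight fast, 240 mL water, food withheld 4 h post-dose. Plasma sampled predose to 48 h on Days 1 and 10. Mixed-model least-squares means, 90% CI of difference.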

Data set [7] can be described thus: Determination of the binding constant. It is filed as physicochemical. The conditions noted are these: aqueous, 48 hours, ambient. An outline of the steps: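 Excess test compound was added to sealed glass vials of aqueous α-cyclodextrin or HP-β-CD at several concentrations. Vials were shaken 48 h at ambient conditions to equilibrate, then centrifuge-filtered to remove solids. Dissolved compound was quantified by HPLC with diode array detection. k_complex = [complex]/([intrinsic solubility]·[free cyclodextrin]).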

The nature of data set [8]: GastroPlus human model. The settings on record: for clearance: both, human, plasma, oral.
Data set [9] in a line: GastroPlus dog model.
Setting [10] is: both, human, plasma, po, 100 mg.
The mark [11] stands for this setting: two‐compartment model fit to control group.
[12] abbreviates: dog model, from intravenous PK data.

Turning to `COc1ccc2cc([C@H](C)C(=O)O)ccc2c1` [Naproxen], the “k complex” value in [1] is 780 M⁻¹.

As to `CC[C@@]1(O)C(=O)OCc2c1cc1n(c2=O)Cc2cc3ccccc3nc2-1` [Camptothecin], in data set [1], the “k complex” value is 184 M⁻¹.

In the case of `O=C(O)c1cc(-c2ccc(F)cc2F)ccc1O` [Diflunisal], in data set [2], the “k complex (M^−1)” value is reported as 1,600 M^−1.

Regarding `Clc1ccc(COC(Cn2ccnc2)c2ccc(Cl)cc2Cl)cc1` (stereo not drawn) [Econazole], the “k complex” value in [1] is 180 M⁻¹.

On to `CS(=O)(=O)c1ccc(C2=C(c3ccccc3)C(=O)OC2)cc1` [Rofecoxib], for which the “k complex” value in data set [2] came out at 190 M⁻¹.

Consider `C[C@]12CCC(=O)C=C1CC[C@@H]1[C@@H]2[C@@H](O)C[C@@]2(C)[C@H]1CC[C@]2(O)C(=O)CO` [Hydrocortisone], for which the “k complex (M^−1)” value in data set [1] was 1,900 M^−1.

On to `C[C@]12CC[C@@H]3c4ccc(O)cc4CC[C@H]3[C@@H]1CC[C@@H]2O` [Estradiol], for which the “k complex (M^−1)” value in data set [1] is on record as 38,600 M^−1.

With `C[C@H]1O[C@@H](O[C@H]2[C@@H](O)C[C@H](O[C@H]3[C@@H](O)C[C@H](O[C@H]4CC[C@@]5(C)[C@H](CC[C@@H]6[C@@H]5C[C@@H](O)[C@]5(C)[C@@H](C7=CC(=O)OC7)CC[C@]65O)C4)O[C@@H]3C)O[C@@H]2C)C[C@H](O)[C@@H]1O` [Digoxin], the “k complex (M^−1)” value in [1] is recorded as 6,800 M^−1.

Take `CC(=O)Nc1nnc(S(N)(=O)=O)s1` [Acetazolamide]: the “k complex” value in data set [1] is 85 M⁻¹.

Turning to `Cc1nnc2n1-c1ccc(Cl)cc1C(c1ccccc1)=NC2` [Alprazolam], in data set [1], the “k complex” value was 250 M⁻¹.

As to `CN1C(=O)CN=C(c2ccccc2)c2cc(Cl)ccc21` [Diazepam], the “k complex” value in data set [1] was 184 M⁻¹.

In the case of `Cc1cc(NS(=O)(=O)c2ccc(N)cc2)no1` [Sulfamethoxazole], the “k complex” value in data set [1] was 360 M⁻¹.

Take `Clc1ccc(COC(Cn2ccnc2)c2ccc(Cl)cc2Cl)c(Cl)c1` (stereo not drawn) [Miconazole]: the “k complex” value in data set [1] is 260 M⁻¹.

`Nc1ccc(S(=O)(=O)Nc2nccs2)cc1` [Sulfathiazole]: the “k complex” value in data set [2] amounted to 450 M⁻¹.

As to `C[C@H]1CN(C2COC2)CCN1c1ccc(Nc2cc(-c3ccnc(N4CCn5c(cc6c5CC(C)(C)C6)C4=O)c3CO)cn(C)c2=O)nc1` [Fenebrutinib], the “particle size distribution median diameter (D50)” value in [3] stood at 12 µm. Besides, the solubility is 36000 µg/mL (≈ 54200 µM) in data set [3] (pH 2.3); 9 µg/mL (≈ 13.5 µM) in data set [3] (pH 6.5, fassif); 0.1 µg/mL (≈ 0.15 µM) in [3] (pH 7.8, aqueous buffer). Besides, in [4], the “reduction in P app” value was around 2 fold. Moreover, the “AUC 0‐∞” value in [5] (HP‐β‐CD 0 g) is 28.9 ± 6.98 µg/h/mL; in data set [5] (HP‐β‐CD 0.8 g), 17.4 ± 6.92 µg/h/mL; in data set [5] (HP‐β‐CD 2 g), 8.38 ± 1.94 µg/h/mL; in [5] (HP‐β‐CD 8 g), 4.46 ± 2.07 µg/h/mL. Besides, the “Fenebrutinib recovered in feces” value in [5] (HP‐β‐CD 0 g) turned out to be 3.48 ± 0.681 mg; in [5] (HP‐β‐CD 0.8 g), 11.2 ± 2.39 mg; in data set [5] (HP‐β‐CD 2 g) it was 15.6 ± 8.99 mg; in [5] (HP‐β‐CD 8 g), 22.7 ± 7.76 mg. Also, the “increase of recovery in feces vs control” value was around 3 fold in data set [5] (HP‐β‐CD 0.8 g), around 4.5 fold in [5] (HP‐β‐CD 2 g) and “about 6.5 fold” in [5] (HP‐β‐CD 8 g). Further, the figures for the “AUC decrease vs control” value in data set [5] (HP‐β‐CD 2 g) and in [5] (HP‐β‐CD 8 g) were around 3.5 fold and “about 7 fold”, respectively. For the same molecule, the “Cmax decrease vs control” value in [5] (HP‐β‐CD 2 g) was around 3.5 fold. The Cmax in [5] (HP‐β‐CD 0 g) is 3940 ± 225 ng/mL; in data set [5] (HP‐β‐CD 0.8 g) it was 2090 ± 243 ng/mL; in data set [5] (HP‐β‐CD 2 g), 1110 ± 142 ng/mL; in [5] (HP‐β‐CD 8 g), 447 ± 204 ng/mL; in data set [6] (setting [10]), 221 ± 82.5 ng/mL. In addition, the Tmax in [5] (HP‐β‐CD 0 g) was determined as 0.875 ± 0.25 h; in [5] (HP‐β‐CD 0.8 g), 1.38 ± 1.11 h; in data set [5] (HP‐β‐CD 2 g) it was 2 ± 1.15 h; in data set [5] (HP‐β‐CD 8 g), 3 h; in data set [6] (setting [10]), 1.56 ± 0.629 h. Further, the “AUC0–24h” value came to 1.11 ± 0.359 µg/h/mL in [6] (100 mg fenebrutinib oral alone, healthy subjects) and 2.45 ± 0.588 µg/h/mL in data set [6] (100 mg fenebrutinib with 200 mg itraconazole oral solution (steady state)). The same molecule gave a half-life in [6] (setting [10]) of 8.26 ± 2.33 h. Further, in data set [7], the “k complex with α‐CD” value is on record as 4,000 M^−1. In addition, the clearance in data set [8] was 19.2 mL/min/kg; in data set [8] (100 mg), 35 mL/min/kg; in [9] (dog, plasma, iv) it was 6 mL/min/kg. Further, the “reduction of systemic clearance in the presence of itraconazole” value in data set [8] (residual method on elimination phases) is “approximately 45%”. Besides, the “transfer rate constant from the central to peripheral compartment” value in data set [8] (setting [11]) was found to be 0.5 h⁻¹; in data set [9] (setting [12]), 0.08 h⁻¹. The “transfer rate constant from the peripheral to central compartment” value came to 0.19 h⁻¹ in data set [8] (setting [11]) and 0.2 h⁻¹ in data set [9] (setting [12]). The “k complex (M^−1)” value in data set [2] is reported as 200,000 M^−1. In addition, the “k complex with HP‐β‐CD” value in [2] (aqueous, 48 hours, ambient) is 2 × 10^5 M^−1 and ~ 2 × 10^5 M^−1.

Regarding `C[C@]12C=CC(=O)C=C1CC[C@@H]1[C@@H]2[C@@H](O)C[C@@]2(C)[C@H]1CC[C@]2(O)C(=O)CO` [Prednisolone], in data set [1], the “k complex” value is 958 M⁻¹.

Take `CCn1cc(C(=O)O)c(=O)c2cc(F)c(N3CCNCC3)cc21` [Norfloxacin]: in data set [2], the “k complex” value is 5 M⁻¹.

`Cc1nnc2n1-c1ccc(Cl)cc1C(c1ccccc1Cl)=NC2` [Triazolam]: the “k complex” value in data set [1] is 200 M⁻¹.

In the case of `CC/C(=C(/CC)c1ccc(O)cc1)c1ccc(O)cc1` [Diethylstilbestrol], in data set [1], the “k complex (M^−1)” value is 59,200 M^−1.

For the molecule `Cc1ccc(-c2cc(C(F)(F)F)nn2-c2ccc(S(N)(=O)=O)cc2)cc1` [Celecoxib], the “k complex (M^−1)” value in data set [2] is 3,000 M^−1.

Turning to `CN1C(=O)CN=C(c2ccccc2F)c2cc([N+](=O)[O-])ccc21` [Flunitrazepam], in [1], the “k complex (M^−1)” value is recorded as 1,100 M^−1.
